Assay outcomes (PubChem BioAssay)
APJ agonist: agonists of human APJ apelin receptor; P35414; CHO-K1 APJ PathHunter beta-arrestin, luminescence; 0% DMSO wells, 100% apelin; 0.11% of 330,000 active; AID 2520; activation, % at 20 µM;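 active means activation more than six SD over the plate average, tested at 20 µM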
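Assay system: engineered CHO-K1 APJ arrestin reporter cells; Amount: 1000 CHO-K1 reporter cells seeded per well; Dosing: one dose, 20 µM compound, 1% DMSO; Times: compound stimulation 90 min at 25 °C, detection 60 min; Measured by: luminescent beta-gal fragment complementation, chemiluminescent substrate; Read-out: APJ–arrestin association signal; Controls: DMSO vs Apelin-13 10 nM.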
EBI2 block: blocks human EBI2 receptor beta-arrestin signaling; inhibition, % at 5 µM; 0.81% of 360,000 active; EBI2 beta-arrestin recruitment, luminescence, 7a,25-OHC stimulated; P32249; AID 651636; in the data active means inhibition above about 38%;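 further: enzyme fragment complementation signal reports receptor beta-arrestin coupling in cells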
CXCR6 inh: blocks human CXCR6 beta-arrestin recruitment; inhibition, % at 20 µM; AID 602244; CHO-K1 PathHunter CXCR6 beta-arrestin, luminescence; 0.36% of 360,000 active; in the data active means inhibition above about 34%, passing the limit was not always enough;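 further: antagonist mode with CXCL16 agonist at 10 nM final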
Target sequence (O00574 whole entry, looked up): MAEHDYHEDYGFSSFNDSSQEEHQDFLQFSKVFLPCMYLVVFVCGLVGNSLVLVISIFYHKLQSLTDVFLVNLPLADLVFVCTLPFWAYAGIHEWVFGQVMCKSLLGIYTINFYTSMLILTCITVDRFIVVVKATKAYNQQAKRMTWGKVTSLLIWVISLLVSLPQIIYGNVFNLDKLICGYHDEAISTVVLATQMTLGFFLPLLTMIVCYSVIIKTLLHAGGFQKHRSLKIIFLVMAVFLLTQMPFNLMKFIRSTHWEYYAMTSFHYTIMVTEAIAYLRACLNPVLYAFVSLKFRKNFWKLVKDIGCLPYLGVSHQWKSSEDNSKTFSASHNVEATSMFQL
APJ antag: blocks the human apelin receptor APJ. P35414. CHO-K1 APJ beta-arrestin complementation, luminescence. inhibition, % at 20 µM. 0.32% of 330,000 active. AID 2521;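 active means inhibition above about 40% at 20 µM, limit read from the data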;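 further: cells challenged with 10 nM apelin-13 agonist together with compound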
CCR6 antagonist: CCR6 (human) receptor antagonism | P51684 | CHO-K1 CCR6 PathHunter beta-arrestin, luminescence, CCL20-stimulated | inhibition, % at 20 µM | 0.49% of 340,000 active | AID 493098;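 active means compounds whose inhibition of the agonist-driven luminescence signal at 20 µM reaches about 50%, limit read from the data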;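 further: cells stimulated with CCL20 at 14 nM final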
Target sequence (P51684 whole entry, looked up): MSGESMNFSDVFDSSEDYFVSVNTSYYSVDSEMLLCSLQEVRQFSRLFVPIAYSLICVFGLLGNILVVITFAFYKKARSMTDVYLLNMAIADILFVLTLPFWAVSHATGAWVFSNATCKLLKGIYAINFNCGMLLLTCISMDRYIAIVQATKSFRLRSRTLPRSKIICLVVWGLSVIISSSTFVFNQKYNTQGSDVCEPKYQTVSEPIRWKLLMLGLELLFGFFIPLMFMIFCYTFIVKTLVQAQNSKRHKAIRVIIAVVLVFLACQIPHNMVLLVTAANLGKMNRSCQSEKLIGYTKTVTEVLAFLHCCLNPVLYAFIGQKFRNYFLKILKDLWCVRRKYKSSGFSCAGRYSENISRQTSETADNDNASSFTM
CXCR6 antag conf: CXCR6 antagonism confirmation, single concentration; shares compounds with CXCR6 inh; CHO-K1 CXCR6 PathHunter beta-arrestin, luminescence; inhibition, % at 20 µM; 65% of 700 active; AID 602409;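 active means mean inhibition over four retests above 40%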;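 further: receptor stimulated with 10 nM CXCL16 agonist; beta-galactosidase fragment complementation upon beta-arrestin recruitment to receptor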
Large screens that a line does not name were inactive (follow-up assays come after a bar, where shown). An excerpt weighted towards active compounds, which were near 1.5% of everything screened.

CC1=C(CC/C(C)=N/NC(N)=S)C(C)(C)CCC1	CXCR6 inh 46 | CXCR6 antag conf inactive
c1ccc(-c2nnc3sc(-c4ccncc4)nn23)cc1	none
COc1ccccc1NCC(=O)c1ccc(C)c(C)c1	CXCR6 inh 52, CCR6 antagonist 82 | CXCR6 antag conf inactive
COc1cc(S(=O)(=O)NC2CCCC2)c(OC)cc1Cl	CXCR6 inh 46 | CXCR6 antag conf inactive
Cc1ccc(S(=O)(=O)Nc2ccccc2-c2ccccc2NS(=O)(=O)c2ccc(C)cc2)cc1	none
O=S(=O)(c1ccc(Cl)cc1)N1CCC(N2CCOCC2)CC1	none
O=C(Cc1c[nH]c2ccccc12)NCc1ccc(Cl)cc1	none
CCCc1cc(=O)oc2cc(OC(=O)CN3C(=O)NC4(CCCC4)C3=O)ccc12	CXCR6 inh 46, CCR6 antagonist 67 | CXCR6 antag conf inactive
CSc1ncccc1C(=O)NNC(=O)c1ccc(NS(=O)(=O)c2cccs2)cc1	none
CCOC(=O)c1nc(Nc2ccc(N3CCC(C)CC3)cc2)c2ccccc2n1	none
COc1cccc(/C=N/NC(=O)c2ccc(OCc3cccc(Br)c3)cc2)c1	none
Cc1ccc(/C(O)=C/C(=O)C(=O)NC23CC4CC(CC(C4)C2)C3)cc1	CXCR6 inh 53, CCR6 antagonist 70 | CXCR6 antag conf inactive
CC1(C)C(=O)Nc2ccccc2N1C(=O)COC(=O)COc1ccc(C#N)cc1	none
CN(C)CCN1CCN(C2CN(Cc3ccc([N+](=O)[O-])cc3)S(=O)(=O)C2)CC1 (stereo unspecified)	none (no result: APJ agonist, APJ antag, CCR6 antagonist)
COc1ccc(C(=O)NC(=S)Nc2ccc([N+](=O)[O-])cc2C)cc1OC	CXCR6 inh 50, CCR6 antagonist 68 | CXCR6 antag conf 55
O=c1[nH]nc(CNc2ccc(C(F)(F)F)cc2)c2ccccc12	none
CCN1/C(=C\c2ccc3cc(C)ccc3[n+]2CC)Sc2cc(C)c(C)cc21	none (no result: APJ agonist, APJ antag)
O=C(Nc1cccc(-c2nnc(-c3ccco3)o2)c1)c1ccccc1	none
O=C(Oc1c(Cl)cc(Cl)c2cccnc12)c1ccco1	CXCR6 inh 45 (no result: CCR6 antagonist) | CXCR6 antag conf 70
CC1=C(C(=O)N2CCCCCC2)CC(CC(=O)NCCCN(C)C)C(=O)N1Cc1ccccc1 (stereo unspecified)	none (no result: APJ agonist, APJ antag, CCR6 antagonist)
O=C(COC(=O)c1ccco1)NCCNC(=O)COC(=O)c1ccco1	CXCR6 inh 36 | CXCR6 antag conf inactive
CN(C)c1ccc(C(=O)c2ccc(O)cc2O)cc1	none
Cn1cc(CNC(=O)C2CCCCC2)cn1	CXCR6 inh 43 | CXCR6 antag conf inactive
Cc1ccc(NC(=O)C2=C(c3ccccc3)S(=O)(=O)CCS2(=O)=O)cc1	CXCR6 inh 48 (no result: CCR6 antagonist) | CXCR6 antag conf 53
Cc1ccc(O)c(C(=O)CC(=O)c2ccc(Cl)cc2)c1	CXCR6 inh 42, CCR6 antagonist 65 (no result: APJ agonist, APJ antag) | CXCR6 antag conf 45
CC(=O)c1ccc(NC(=O)COC(=O)c2nc(Cl)ccc2Cl)cc1	none
CC1=C(C)CC2C(C1)C(=O)c1ccc(Br)cc1S2(=O)=O (stereo unspecified)	CXCR6 inh 72, CCR6 antagonist 84 | CXCR6 antag conf 41
O=C(C=Cc1ccccn1)c1ccccc1O	CXCR6 inh 57, CCR6 antagonist 74 (no result: APJ agonist, APJ antag) | CXCR6 antag conf 60
O=C(CN(C(=O)c1csnn1)c1ccccc1F)NCc1ccc2c(c1)OCO2	none
O=C(CCC(=O)c1cccs1)NCc1cccc(Cl)c1	none
CCOc1cc(/C=C2\N=C(SC)SC2=O)cc([N+](=O)[O-])c1OC(C)=O	CXCR6 inh 42 | CXCR6 antag conf 40
CCn1ccnc1[C@@H]1C[C@H]2CN(c3ccccc3OC)C(=O)[C@]23CCCN13	none
NC(=S)N/N=C/c1ncc(C(F)(F)F)cc1Cl	CXCR6 inh 61, APJ antag 58, CCR6 antagonist 74 | CXCR6 antag conf 90
Cc1ccc(Oc2ccccc2NC(=O)CN2C(=O)NC3(CCCC3)C2=O)cc1	CXCR6 inh 43 | CXCR6 antag conf inactive
CN(C)CCCN(C(=O)CCc1ccccc1)c1nc2c(F)cccc2s1	none
CCN(CC(=O)NCc1cccs1)C(=O)CCC(=O)c1ccc(F)cc1	none
Cc1cc(C)c2c(=O)n(CC(=O)NC3CCCC3)sc2n1	CXCR6 inh 99 | CXCR6 antag conf inactive
C=C1C(=O)[C@]23C[C@H]1CCC2[C@@]1(C)C(C[C@@H]3O)[C@](C)(C(=O)OC)CC[C@@H]1OC(C)=O (stereo partly specified)	EBI2 block 80, CXCR6 inh 69 (no result: APJ agonist, APJ antag, CCR6 antagonist) | CXCR6 antag conf 89
CCOc1cc(/C=C2\N=C(SCC)SC2=O)cc([N+](=O)[O-])c1OC(C)=O	CXCR6 inh 45, CCR6 antagonist 55 | CXCR6 antag conf 59
Brc1ccc2nc(-c3ccco3)c(CC3CCCCC3)n2c1	none (no result: APJ agonist, APJ antag, CCR6 antagonist)
O=C(N/N=C/c1cc(Br)cc(Br)c1O)c1ccncc1	none (no result: EBI2 block, CXCR6 inh)
COC(=O)c1ccccc1NCC(=O)c1ccc(OC)cc1	none
COc1ccc(Cl)cc1NC(=O)c1sc2nc(C)nc(N3CCOCC3)c2c1C	none
COc1ccc(C(=O)C2CCN(C(=O)c3ccc(F)cc3)CC2)cc1	none
O=C(NC(=S)N1CCN(c2ccc(C(F)(F)F)cc2[N+](=O)[O-])CC1)c1cccs1	CXCR6 inh 52 (no result: CCR6 antagonist) | CXCR6 antag conf 56
N=C1SCC(=O)N1c1ncc(Cc2ccc(F)cc2)s1	CXCR6 inh 51 (no result: CCR6 antagonist) | CXCR6 antag conf 68
COc1ccc2nc(-n3c(O)c(C4=c5ccccc5=NC4=O)[nH]c3=S)sc2c1	CXCR6 inh 64, CCR6 antagonist 78 (no result: APJ agonist, APJ antag) | CXCR6 antag conf 52
O=C(O)c1ccccc1C(=O)Nc1ccc(S(=O)(=O)NC2CCCCC2)cc1	none
COc1cc2c(cc1OC)C(Cc1ccc(O)c(Oc3ccc(C[C@H]4c5cc(OC)c(OC)cc5CCN4C)cc3)c1)N(C)CC2 (stereo partly specified)	none (no result: EBI2 block, CXCR6 inh, CCR6 antagonist)
O=C(O)C1CCc2sc3[nH]c(=S)n(-c4ccccc4)c(=O)c3c21 (stereo unspecified)	CXCR6 inh 44 | CXCR6 antag conf inactive
O=C(CCNC(=O)c1ccco1)NCCc1ccc(Cl)cc1	CXCR6 inh 40 | CXCR6 antag conf inactive
C[C@@H](NC(=O)c1[nH]cnc1C(=O)Nc1ccccc1F)c1ccccc1	CXCR6 inh 42 (no result: APJ agonist, APJ antag, CCR6 antagonist) | CXCR6 antag conf inactive
CCCCCCCCCCCCCCCC(O)C[N+](C)(C)CCO (stereo unspecified)	none (no result: APJ agonist, APJ antag)
O=C(N/N=C/c1ccccc1O)NC12CC3CC(CC(C3)C1)C2	none
C=C1CCN([C@@H](Cc2ccccc2)C(=O)NCCC(C)C)S(=O)(=O)c2ccccc21	CXCR6 inh 41 | CXCR6 antag conf 42
N#CCCCc1cn(-c2nc3ccccc3s2)nn1	none (no result: APJ agonist, APJ antag, CCR6 antagonist)
O=C(NC1CCCCC1)C1c2ccccc2OCC(=O)N1Cc1cccnc1 (stereo unspecified)	none (no result: APJ agonist, APJ antag, CCR6 antagonist)
